Tests used:
[1] = melting temperature; fluorescence melt of hairpins on a sequencing array, two-state fit, raised by 9.35 °C to match UV melts; details: sodium 0.088 M
How it was run: (§1)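 To match UV melts, fitted temperatures were raised by 9.35 °C. These fits were bootstrapped two-state models that gave melting temperature and folding enthalpy, combined by inverse variance over four replicates. The input was normalised Cy3 fluorescence of library hairpins with annealed Cy3 and quencher oligos on a sequenced MiSeq flow cell, imaged in 50 mM Na-HEPES pH 8.0, 25 mM NaCl in 2.5 °C steps up to 60 °C.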

[2] = folding enthalpy; higher = less favourable; fluorescence melt of hairpins on a sequencing array, two-state fit; details: sodium 0.088 M
How it was run: as §1

Sequence	Tm [1]	folding enthalpy [2]
GTTGACCGAAAGGTGAAC (((.(((....))).)))	48.4 °C	-27 kcal/mol
GACAGAGAAATCTGTC ((((((....))))))	50.9 °C	-33.2 kcal/mol
GTACGGGGAAACCCACAC ((..(((....)))..))	30.4 °C	-16.3 kcal/mol
CGGGCGGAAACGCTCCCG ((((((....)))..)))	48.1 °C	-14.7 kcal/mol
GCTGGCCGAAAGGCAGC (((.(((....))))))	65.8 °C	-20.6 kcal/mol
CGTCACCGGAAACGGACG (((..(((....))))))	36.4 °C	-21.6 kcal/mol
GATCTAAACTAGATC ((((((...))))))	36.1 °C	-23.9 kcal/mol
GCCATGCGAAAGCACGGC (((.(((....))).)))	56.9 °C	-49.1 kcal/mol
GAGAAGCCGAAAGGCCTC (((..(((....))))))	37.4 °C	-12.7 kcal/mol
GTGGAGTCGAAAGACCAC (((..(((....))))))	44.9 °C	-20.6 kcal/mol
GATCGTGCAAACGATC ((((((....))))))	66.9 °C	-33 kcal/mol
GTGGATCGAAAGATGCAC (((.(((....))).)))	55.9 °C	-45.9 kcal/mol
GCCGGCGAAAGCCTAGGC ((((((....)))..)))	60.1 °C	-24.5 kcal/mol
GCGTGCGAAAGCATTCGC ((((((....)))..)))	52.4 °C	-16.8 kcal/mol
GATGTCCGAAAGGAATC (((.(((....))))))	31.5 °C	-13.5 kcal/mol
GGCTACCGAAAGGTGCC (((.(((....))))))	61.2 °C	-31.3 kcal/mol
GATCCCCGGCGGGATC ((((((....))))))	55.7 °C	-37.8 kcal/mol
GATCCAGGCATGGATC ((((((....))))))	57.8 °C	-45.8 kcal/mol
GATCCTTTCTAGGATC ((((((....))))))	53.7 °C	-40.5 kcal/mol
GTGAGACCGAAAGGTCAC (((..(((....))))))	50.4 °C	-16.1 kcal/mol
GAAGTAGGAAACCACTTC (((((.(....).)))))	34.8 °C	-24.7 kcal/mol
GCGGCGCGAAAGCACGGC ((.(.((....)).).))	56.4 °C	-20.5 kcal/mol
GATCTGCTACCAGATC ((((((....))))))	48.8 °C	-37.4 kcal/mol

Sequence	Tm [1]	folding enthalpy [2]
GATCGCATACGCGATC ((((((....))))))	69.3 °C	-36.1 kcal/mol
GCTGCGCGAAAGCCTAGC (((..((....))..)))	42.4 °C	-15.7 kcal/mol
GCATTAGGAAACCAATGC (((((.(....).)))))	39.6 °C	-29.6 kcal/mol
GATGTGCGAAAGCATATC (((.(((....))).)))	54.2 °C	-32.6 kcal/mol
GTAGCTGGAAACAGCCAC ((.((((....)))).))	37.7 °C	-14.3 kcal/mol
GCCTTACCGAAAGGTGGC (((..(((....))))))	48.8 °C	-23.6 kcal/mol
GATCCGCCAACGGATC ((((((....))))))	57.7 °C	-36 kcal/mol
GGACGCACGAAAGTGTCC (((..(((....))))))	47 °C	-21.4 kcal/mol
GATCCTTTTAGGATC ((((((...))))))	58.9 °C	-28.8 kcal/mol
CGGTTCGGAAACGATCCG (((.(((....))).)))	51 °C	-36 kcal/mol
ACGAGGAAACTCGT (((((....)))))	50.3 °C	-26 kcal/mol
GCTACGGGAAACCGTGGC ((.((((....)))).))	56.7 °C	-38.2 kcal/mol
GCACTCCGAAAGGATTGC (((.(((....))).)))	50.6 °C	-28.1 kcal/mol
GGTTCCGGAAACGGAATC (.(((((....))))).)	51.4 °C	-23.9 kcal/mol
GGCCTCGCGAAAGCGGCC (((..(((....))))))	59.4 °C	-17.5 kcal/mol
GCCCCCACGAAAGTGGGC (((..(((....))))))	38.6 °C	-5.47 kcal/mol
GGAATACGAAAGTACTCC (((.(((....))).)))	39.5 °C	-27.4 kcal/mol
AACGAGAAATCGTT (((((....)))))	38.5 °C	-16.9 kcal/mol
GCACAAACGAAAGTTTGC (((..(((....))))))	39.7 °C	-11.2 kcal/mol
GGGTACGGAAACGTGTCC ((..(((....)))..))	40.6 °C	-24.8 kcal/mol
GATCAGTATCTGATC ((((((...))))))	48.5 °C	-34.9 kcal/mol
GCAATCGAAAGATGTTGC ((((((....)))..)))	34.6 °C	-15.9 kcal/mol
GTTGCCGAAAGGCCCAAC ((((((....)))..)))	29.4 °C	-6.79 kcal/mol

Sequence	Tm [1]	folding enthalpy [2]
GAGTTAGGAAACTAACTC (((((((....)))))))	54.8 °C	-36.3 kcal/mol
GGTTGGAAACAACC (((((....)))))	54.9 °C	-29.6 kcal/mol
GTAGGTGAAAACCTAC ((((((....))))))	56.4 °C	-30.9 kcal/mol
GACACCGAAAGGTGTGTC ((((((....)))..)))	61.6 °C	-11.3 kcal/mol
GAGATTGCGAAAGCACTC (((..(((....))))))	29.5 °C	-11.3 kcal/mol
GCCGCAGGAAACCGCGAC (.(((.(....).))).)	35.9 °C	-15.6 kcal/mol
GCCTTTGAAAAAAGGC ((((((....))))))	59.2 °C	-32.6 kcal/mol
GCAAGGCGAAAGCCTCGC ((.((((....)))).))	59.3 °C	-18.4 kcal/mol
GCAATCGAAAGATGATGC ((((((....)))..)))	32.5 °C	-18.6 kcal/mol
GTTCACGCGAAAGCGAAC (((..(((....))))))	32.7 °C	-10.2 kcal/mol
GTACCCGAAAGGGCTTAC ((((((....)))..)))	27.1 °C	-11.2 kcal/mol
GCTATCCGAAAGGACAGC (((.(((....))).)))	49 °C	-31.7 kcal/mol
GCGTTGCGAAAGCGCCGC (((..((....))..)))	58.4 °C	-14.8 kcal/mol
GTGGACTCGAAAGAGCAC (((..(((....))))))	39.7 °C	-21.4 kcal/mol
GCACAGCGAAAGCAGAGC ((.(.((....)).).))	47.3 °C	-13.7 kcal/mol
GATCTGTACCAGATC ((((((...))))))	49.3 °C	-31.9 kcal/mol
GCCACGCGAAAGCCTGGC ((((.((....)).))))	59.6 °C	-30.4 kcal/mol
GATCATATCATGATC ((((((...))))))	50.4 °C	-37.2 kcal/mol
GATCGAAAGATCGATC ((((((....))))))	50.2 °C	-19.9 kcal/mol
GATCTCCGACGAGATC ((((((....))))))	50 °C	-38.1 kcal/mol
GCTTTGCGAAAGCGTAGC (((..((....))..)))	37.2 °C	-19.6 kcal/mol
GATCCCAAACGGGATC ((((((....))))))	59.7 °C	-35.3 kcal/mol
GCGTATATACGC ((((....))))	55 °C	-27.1 kcal/mol

Sequence	Tm [1]	folding enthalpy [2]
GCCAGCACGAAAGTGGGC (((..(((....))))))	50.9 °C	-26.9 kcal/mol
GTGTTCCGAAAGGACCAC (((.(((....))).)))	49.7 °C	-38.4 kcal/mol
GAGATGGAAACATCTC ((((((....))))))	53.5 °C	-37 kcal/mol
GCTTGGGAAACCAAGC ((((((....))))))	62.7 °C	-35.7 kcal/mol
GCCCGGCGAAAGCGGCGC ((.(.((....)).).))	64.6 °C	-21.1 kcal/mol
GTAAACGAAAGTTTATAC ((((((....)))..)))	37.1 °C	-13.4 kcal/mol
GGTTCCGAAAGGAGCACC ((((((....)))..)))	39.1 °C	-13.8 kcal/mol
GGGCTAGGAAACTGGCCC ((((.((....)).))))	58.2 °C	-41.4 kcal/mol
GGCAACACGAAAGTGGCC (((..(((....))))))	52.6 °C	-37.4 kcal/mol
GCCGCGCGAAAGCACTGC ((.(.((....)).).))	38.2 °C	-18.7 kcal/mol
GATCTTTTACAAGATC ((((((....))))))	42.8 °C	-31.9 kcal/mol
GGCATAGCGAAAGCTGCC (((..(((....))))))	59.2 °C	-31.4 kcal/mol
GAACCCGAAAGGGTTTTC ((((((....)))..)))	55.9 °C	-13.4 kcal/mol
GATCTCTGCAGAGATC ((((((....))))))	57 °C	-41.6 kcal/mol
GGAGCCGAAAGGCGTTCC ((((((....)))..)))	40 °C	-10.1 kcal/mol
GCAAGGCGAAAGCCTGGC ((.((((....)))).))	68.9 °C	-23.1 kcal/mol
GGACCCCGAAAGGGTTCC (((.(((....))).)))	52.5 °C	-23.2 kcal/mol
GGACTCCGAAAGGATTCC (((.(((....))).)))	47 °C	-30.2 kcal/mol
GACTTGACGAAAGTCGTC (((..(((....))))))	51.7 °C	-15.8 kcal/mol
GATCCATAGCTGGATC ((((((....))))))	49.2 °C	-33.4 kcal/mol
GGGTTAGGAAACTGACCC ((((.((....)).))))	50 °C	-34.6 kcal/mol
GATCCAGGTGTGGATC ((((((....))))))	52 °C	-44.8 kcal/mol
GGGCGACGAAAGTCTCCC (((.(((....))).)))	53.6 °C	-43.2 kcal/mol

Source: the array DNA melting data of Ke et al. (doi:10.1101/2024.01.08.574731)
